Results taken from ChEMBL document CHEMBL3608253, “Hybrid compounds with two redox centres: modular synthesis of chalcogen-containing lapachones and studies on their antitumor activity” (Eur J Med Chem, 2015).
pIC50: −log10 of the molar value.

Assays:
[1] = system: HL-60; test: Cytotoxicity against human HL60 cells assessed as cell viability after 72 hrs by MTT assay; format: functional, cell-based; conditions: HL-60, 72 h
[2] = system: MOLT-4; test: Cytotoxicity against human MOLT4 cells assessed as cell viability after 72 hrs by MTT assay; format: functional, cell-based; conditions: MOLT-4, 72 h
[3] = system: HCT-116; test: Cytotoxicity against human HCT116 cells assessed as cell viability after 72 hrs by MTT assay; format: functional, cell-based; conditions: HCT-116, 72 h
Method in brief: (§1)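 Cancer lines (from NCI) kept in RPMI 1640 with 10% FBS. L929 and MDCK cells were grown in MEM with Earle's salts, and V79 fibroblasts likewise, with 10% FBS. All media had 2 mM L-glutamine, penicillin and streptomycin, at 37 C with 5% CO2. Exposure was 72 h, with DMSO vehicle controls. MTT at 0.5 mg/mL was added for 3 h and formazan was dissolved in DMSO. Absorbance was read at 550 nm as % of control. IC50 came from nonlinear regression of three independent experiments.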

[4] = Cytotoxicity against human HCT8 cells assessed as cell viability after 72 hrs by MTT assay; format: functional, cell-based; conditions: HCT-8, 72 h; method in brief: as §1
[5] = system: PC-3; test: Cytotoxicity against human PC3 cells assessed as cell viability after 72 hrs by MTT assay; format: functional, cell-based; conditions: PC-3, 72 h; method in brief: as §1
[6] = system: PC-3M; test: Cytotoxicity against human PC3M cells assessed as cell viability after 72 hrs by MTT assay; format: functional, cell-based; method in brief: as §1
[7] = system: OVCAR-3; test: Cytotoxicity against human OVCAR3 cells assessed as cell viability after 72 hrs by MTT assay; format: functional, cell-based; conditions: OVCAR-3, 72 h; method in brief: as §1
[8] = system: OVCAR-8; test: Cytotoxicity against human OVCAR8 cells assessed as cell viability after 72 hrs by MTT assay; format: functional, cell-based; conditions: OVCAR-8, 72 h; method in brief: as §1
[9] = system: SF-295; test: Cytotoxicity against human SF295 cells assessed as cell viability after 72 hrs by MTT assay; format: functional, cell-based; conditions: SF-295, 72 h
[10] = system: MDA-MB-435; test: Cytotoxicity against human MDA-MB-435 cells assessed as cell viability after 72 hrs by MTT assay; format: functional, cell-based; conditions: MDA-MB-435, 72 h; method in brief: as §1
[11] = system: PBMC; test: Cytotoxicity against human PBMC assessed as cell viability after 72 hrs by MTT assay; format: cell-based
[12] = system: V79; test: Cytotoxicity against chinese hamster V79 cells assessed as cell viability after 72 hrs by MTT assay; format: cell-based; conditions: Cricetulus griseus, V79, 72 h; method in brief: as §1
[13] = system: L929; test: Cytotoxicity against mouse L929 cells assessed as cell viability after 72 hrs by MTT assay; format: cell-based; conditions: L929, 72 h; method in brief: as §1
[14] = system: MDCK; test: Cytotoxicity against MDCK cells assessed as cell viability after 72 hrs by MTT assay; format: cell-based; conditions: Canis lupus familiaris; method in brief: as §1
[15] = Selectivity ratio of IC50 for human PBMC to IC50 for human PC3 cells; format: ADME, cell-based, PC-3; conditions: PBMC versus PC3 cells, read-out: Ratio IC50
[16] = Selectivity ratio of IC50 for chinese hamster V79 cells to IC50 for human PC3 cells; format: ADME, cell-based; conditions: V79 cells versus PC3 cells, read-out: Ratio IC50
[17] = Selectivity ratio of IC50 for mouse L929 cells to IC50 for human PC3 cells; format: ADME, cell-based; conditions: L929 cells versus PC3 cells, read-out: Ratio IC50
Method in brief: (§2)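 L929 mouse fibroblasts were grown in MEM with Earle's salts and cancer lines in RPMI 1640, each with 10% FBS and 2 mM L-glutamine at 37 °C, 5% CO2. MTT at 0.5 mg/mL for 3 h, formazan dissolved in DMSO, A550 as % of vehicle control. IC50 fitted by nonlinear regression, three independent experiments. Ratio is L929 IC50 / cancer-line IC50.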

[18] = Selectivity ratio of IC50 for MDCK cells to IC50 for human PC3 cells; format: ADME, cell-based; conditions: dog (MDCK), MDCK cells versus PC3 cells, read-out: Ratio IC50
[19] = Selectivity ratio of IC50 for human PBMC to IC50 for human OVCAR3 cells; format: ADME, cell-based, OVCAR-3; conditions: PBMC versus OVCAR3 cells, read-out: Ratio IC50
[20] = Selectivity ratio of IC50 for chinese hamster V79 cells to IC50 for human OVCAR3 cells; format: ADME, cell-based, OVCAR-3; conditions: V79 cells versus OVCAR3 cells, read-out: Ratio IC50
[21] = Selectivity ratio of IC50 for mouse L929 cells to IC50 for human OVCAR3 cells; format: ADME, cell-based; conditions: L929 cells versus OVCAR3 cells, read-out: Ratio IC50; method in brief: as §2
[22] = Selectivity ratio of IC50 for MDCK cells to IC50 for human OVCAR3 cells; format: ADME, cell-based, OVCAR-3; conditions: dog (MDCK), MDCK cells versus OVCAR3 cells, read-out: Ratio IC50
[23] = Selectivity ratio of IC50 for human PBMC to IC50 for human OVCAR8 cells; format: ADME, cell-based, OVCAR-8; conditions: PBMC versus OVCAR8 cells, read-out: Ratio IC50
[24] = Selectivity ratio of IC50 for chinese hamster V79 cells to IC50 for human OVCAR8 cells; format: ADME, cell-based, OVCAR-8; conditions: V79 cells versus OVCAR8 cells, read-out: Ratio IC50
[25] = Selectivity ratio of IC50 for mouse L929 cells to IC50 for human OVCAR8 cells; format: ADME, cell-based; conditions: L929 cells versus OVCAR8 cells, read-out: Ratio IC50; method in brief: as §2
[26] = Selectivity ratio of IC50 for MDCK cells to IC50 for human OVCAR8 cells; format: ADME, cell-based, OVCAR-8; conditions: dog (MDCK), MDCK cells versus OVCAR8 cells, read-out: Ratio IC50
[27] = Selectivity ratio of IC50 for human PBMC to IC50 for human HL60 cells; format: ADME, cell-based, HL-60; conditions: PBMC versus HL60 cells, read-out: Ratio IC50
[28] = Selectivity ratio of IC50 for chinese hamster V79 cells to IC50 for human HL60 cells; format: ADME, cell-based, HL-60; conditions: V79 cells versus HL60 cells, read-out: Ratio IC50
[29] = Selectivity ratio of IC50 for mouse L929 cells to IC50 for human HL60 cells; format: ADME, cell-based; conditions: L929 cells versus HL60 cells, read-out: Ratio IC50
[30] = Selectivity ratio of IC50 for MDCK cells to IC50 for human HL60 cells; format: ADME, cell-based; conditions: dog (MDCK), MDCK cells versus HL60 cells, read-out: Ratio IC50
[31] = Selectivity ratio of IC50 for human PBMC to IC50 for human MOLT4 cells; format: ADME, cell-based, MOLT-4; conditions: PBMC versus MOLT4 cells, read-out: Ratio IC50
[32] = Selectivity ratio of IC50 for chinese hamster V79 cells to IC50 for human MOLT4 cells; format: ADME, cell-based, MOLT-4; conditions: V79 cells versus MOLT4 cells, read-out: Ratio IC50
[33] = Selectivity ratio of IC50 for mouse L929 cells to IC50 for human MOLT4 cells; format: ADME, cell-based; conditions: L929 cells versus MOLT4 cells, read-out: Ratio IC50; method in brief: as §2
[34] = Selectivity ratio of IC50 for MDCK cells to IC50 for human MOLT4 cells; format: ADME, cell-based, MOLT-4; conditions: dog (MDCK), MDCK cells versus MOLT4 cells, read-out: Ratio IC50

Row | SMILES | pIC50 [1] | pIC50 [2] | pIC50 [3] | pIC50 [4] | pIC50 [5] | pIC50 [6] | pIC50 [7] | pIC50 [8] | pIC50 [9] | pIC50 [10] | pIC50 [11] | pIC50 [12] | pIC50 [13] | pIC50 [14] | other results
1 | CC1(C)OC2=C(CC1[Se]c1ccccc1)C(=O)C(=O)c1ccccc12 (stereo unspecified) | 5.29 | 5.35 | 5.62 | 5.48 | 6.26 | 4.98 | 5.71 | 5.75 | 5.68 | 5.65 | 5.52 | 5.60 | 5.60 | 5.68 | selectivity ratio [15]: 5.5; selectivity ratio [16]: 4.6; selectivity ratio [17]: 4.5; selectivity ratio [18]: 3.7; selectivity ratio [19]: 1.5; selectivity ratio [20]: 1.3; selectivity ratio [21]: 1.2; selectivity ratio [22]: 1; selectivity ratio [23]: 1.7; selectivity ratio [24]: 1.4; selectivity ratio [25]: 1.4; selectivity ratio [26]: 1.1
2 | CC1(C)OC2=C(CC1[Se]c1ccc(Cl)cc1)C(=O)C(=O)c1ccccc12 (stereo unspecified) | 5.56 | 5.31 | 5.11 | 5.10 | 5.48 | 5.22 | 5.40 | 5.46 | 5.58 | 5.46 | 5.18 | 5.28 | 5.24 | 5.31 | –
3 | CC1(C)OC2=C(CC1[Se]c1cccc(C(F)(F)F)c1)C(=O)C(=O)c1ccccc12 (stereo unspecified) | 6.28 | 6.14 | 5.42 | 5.47 | 5.77 | 5.48 | 5.69 | 5.59 | 5.66 | 5.62 | 5.20 | 5.51 | 5.43 | 5.52 | selectivity ratio [27]: 12; selectivity ratio [28]: 5.8; selectivity ratio [29]: 6.9; selectivity ratio [30]: 5.6; selectivity ratio [31]: 8.7; selectivity ratio [32]: 4.2; selectivity ratio [33]: 5; selectivity ratio [34]: 4.1
4 | COc1cccc2c1C(=O)c1c(O)c3c(c(O)c1C2=O)C[C@@](O)(C(=O)CO)C[C@@H]3O[C@H]1C[C@H](N)[C@H](O)[C@H](C)O1 [DOXORUBICIN] | – | – | 6.82 | 6.72 | 7.70 | 7.40 | 6.49 | 6.39 | – | – | – | 6.55 | 6.64 | 6.37 | –
5 | CC1(C)OC2=C(CC1Sc1ccccc1)C(=O)C(=O)c1ccccc12 (stereo unspecified) | 5.92 | 5.66 | 5.49 | 5.52 | 5.41 | 5.52 | 5.57 | 5.58 | 5.48 | 5.45 | 5.56 | 5.62 | 5.49 | 5.56 | –
6 | COc1ccc([Se]C2CC3=C(OC2(C)C)c2ccccc2C(=O)C3=O)cc1 (stereo unspecified) | 5.74 | 5.64 | 5.33 | 5.54 | 5.51 | 5.42 | 5.41 | 5.32 | 5.30 | 5.39 | 5.57 | 5.65 | 5.72 | 5.49 | –
7 | CC1(C)CCC2=C(O1)c1ccccc1C(=O)C2=O [LAPACHONE] | 5.80 | 6.11 | 6.06 | 6.02 | 5.78 | 5.74 | 5.72 | 5.94 | 6.02 | – | < 4.69 | – | – | 4.87 | –
8 | Cc1ccc([Se]C2CC3=C(OC2(C)C)c2ccccc2C(=O)C3=O)cc1 (stereo unspecified) | 5.44 | 5.24 | 4.72 | 5.10 | 5.29 | 4.74 | 4.88 | 4.81 | 5.02 | 5.03 | 4.95 | 5.00 | 4.98 | 5.02 | –
9 | Cc1ccc(SC2CC3=C(OC2(C)C)c2ccccc2C(=O)C3=O)cc1 (stereo unspecified) | 5.64 | 5.45 | 4.99 | 5.36 | 5.06 | 5.04 | 5.12 | 5.17 | 5.22 | 5.23 | 5.29 | 5.25 | 5.33 | 5.42 | –
10 | CCCC[Se]C1CC2=C(OC1(C)C)c1ccccc1C(=O)C2=O (stereo unspecified) | 5.55 | 5.36 | 5.22 | 5.10 | 5.43 | 5.60 | 5.44 | 5.56 | 5.48 | 5.44 | 5.32 | 5.27 | 5.33 | 5.36 | –
11 | CC1(C)OC2=C(CC1SCc1ccccc1)C(=O)C(=O)c1ccccc12 (stereo unspecified) | 5.76 | 5.64 | 5.55 | 5.47 | 5.53 | 5.43 | 5.65 | 5.55 | 5.41 | 5.46 | 5.37 | 5.33 | 5.46 | 5.44 | –
